Results of several laboratories.
Target: Dual specificity mitogen-activated protein kinase kinase 4 (MAP2K4, Homo sapiens, UniProt P45985)
Residues used in one study (P45985 1-399): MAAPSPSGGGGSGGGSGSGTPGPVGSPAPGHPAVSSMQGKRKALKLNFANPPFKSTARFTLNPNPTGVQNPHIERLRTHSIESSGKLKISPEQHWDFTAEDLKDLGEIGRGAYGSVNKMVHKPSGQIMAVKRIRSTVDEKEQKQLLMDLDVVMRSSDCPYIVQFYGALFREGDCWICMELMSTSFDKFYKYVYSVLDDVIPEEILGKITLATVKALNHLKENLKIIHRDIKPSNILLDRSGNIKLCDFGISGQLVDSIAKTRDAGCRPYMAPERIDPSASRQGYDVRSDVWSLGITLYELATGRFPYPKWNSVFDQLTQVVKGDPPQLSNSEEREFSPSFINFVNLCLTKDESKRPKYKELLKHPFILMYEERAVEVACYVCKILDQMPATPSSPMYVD

c1cncc(-c2cccc(Nc3nccc(NC4CCCCC4)n3)c2)c1  remaining binding (binding, competition with immobilised ligand; 10 µM): 64%
O=C1CCc2cc(Nc3cc(OC4CCOCC4)c([N+](=O)[O-])cc3Cl)ccc2N1  remaining binding (cell-free assay, competition with immobilised ligand; 1 µM): 100%
C[C@@H]1CCN(c2nccc(-c3cnn4ncccc34)n2)C1  remaining binding (binding; 1 µM): 69%
O=C(c1ccc(Nc2ncc(Cl)c(-c3cc4ccccc4s3)n2)cc1)N1CCC(N2CCCC2)CC1  remaining binding (binding, competition with immobilised ligand; 1 µM): 69%
c1cnn2ncc(-c3ccnc(N4CCC45COC5)n3)c2c1  remaining binding (binding; 1 µM): 62%
CCN1CCN(Cc2ccc(C(=O)Nc3ccc(C)c(Oc4ccc5c(c4)CC(=O)N5)c3)cc2C(F)(F)F)CC1  remaining binding (binding, competition with immobilised ligand; 1 µM): 100%
O=C(NCC1CCOCC1)c1n[nH]cc1NC(=O)c1c(F)cccc1F  remaining binding (binding, competition with immobilised ligand; 1 µM): 68%
CS(=O)(=O)NCC[C@H](NC(=O)c1cncc2c1cnn2-c1ccc(F)cc1)c1ccnc(S(C)(=O)=O)c1  remaining binding (cell-free assay, competition with immobilised ligand; 1 µM): 100%
O=C(c1ccc(Nc2ncc(Cl)c(-c3ccc(Cl)s3)n2)cc1)N1CCC(N2CCCC2)CC1  remaining binding (binding, competition with immobilised ligand; 1 µM): 42%
CN(C)c1nccc(-c2cnc3ncccn23)n1  remaining binding (binding; 1 µM): 84%
C[C@@H](c1ccc(-n2cnc3c(N)ncnc32)cc1)N1CCc2nn(C)c(Cc3ccccc3)c2C1=O  remaining binding (binding, competition with immobilised ligand; 0.1 µM): 57%
COc1cc(-c2cn(C3CCc4ccccc4N(CC(F)(F)F)C3=O)nn2)ccc1-n1ccc(C)n1 (stereo not drawn)  remaining binding (cell-free assay, competition with immobilised ligand; 1 µM): 100%
COc1ccnn2ncc(-c3ccnc(N(C)C)n3)c12  remaining binding (binding; 1 µM): 100%
CO[C@H]1CC[C@H](CNc2ccc(S(=O)(=O)NC(=O)c3ccc(N4CCN(CC5=C(c6ccc(Cl)cc6)CC(C)(C)CC5)CC4)cc3Oc3cnc4[nH]ccc4c3)cc2[N+](=O)[O-])CC1  remaining binding (cell-free assay, competition with immobilised ligand; 1 µM): 98%
COc1cnc(Nc2cccc(S(N)(=O)=O)c2)nc1N1CCN(c2ccccc2)CC1  remaining binding (binding, competition with immobilised ligand; 1 µM): 99%
N[C@@H]1CCN(c2nccc(-c3cnn4ncccc34)n2)C1  remaining binding (binding; 1 µM): 99%
C=CC(=O)N1CCC(C(=O)NCC(=O)N2CCN(c3nc(-c4cnc(N)nc4C(F)F)nc(N4CCOCC4)n3)CC2)CC1  remaining binding (binding, competition with immobilised ligand; 1 µM): 100%
Cn1cc(Cl)c2c(Oc3c(F)cc(Nc4cc(Cl)nc(N)n4)cc3F)ccnc21  remaining binding (cell-free assay, competition with immobilised ligand; 0.1 µM): 80%
F[C@@H]1CCN(c2nccc(-c3cnn4ncccc34)n2)C1  remaining binding (binding; 1 µM): 100%
Cc1cc(C)c(-n2ccn3nc(-c4cccnc4)cc23)cc1NC(=O)c1cc(C#N)cc(S(F)(F)(F)(F)F)c1  remaining binding (cell-free assay, competition with immobilised ligand; 0.1 µM): 74.7%
O=C(NCCCN1CCOCC1)c1ccc(Nc2nccc(-c3cc4ccccc4s3)n2)cc1  remaining binding (binding, competition with immobilised ligand; 1 µM): 69%
